PERK inhibitor – block of dimerizer-induced PERK translation repression, primary screen, PERK inhibitor project, CHO PERK-DD cells, SEAP luminescence, HTS | Eukaryotic translation initiation factor 2-alpha kinase 3 (Homo sapiens), Q9NZJ5 | CHO PERK-DD fusion, SEAP luminescence translation reporter | actives 0.17% (n = 220,000) | inhibition, % at 5.6 µM;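 active = inhibition above the mean inhibition of all tested compounds plus 3 SD, set separately per screening campaign, cut at about 2.9% in these data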;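 note: PERK kinase domain activated by AP20187 dimerizer at 100 nM; 0% = DMSO with dimerizer and 100% = rapamycin at 8.4 µM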
Target sequence (Q9NZJ5 whole entry, looked up, the tested form may be a part): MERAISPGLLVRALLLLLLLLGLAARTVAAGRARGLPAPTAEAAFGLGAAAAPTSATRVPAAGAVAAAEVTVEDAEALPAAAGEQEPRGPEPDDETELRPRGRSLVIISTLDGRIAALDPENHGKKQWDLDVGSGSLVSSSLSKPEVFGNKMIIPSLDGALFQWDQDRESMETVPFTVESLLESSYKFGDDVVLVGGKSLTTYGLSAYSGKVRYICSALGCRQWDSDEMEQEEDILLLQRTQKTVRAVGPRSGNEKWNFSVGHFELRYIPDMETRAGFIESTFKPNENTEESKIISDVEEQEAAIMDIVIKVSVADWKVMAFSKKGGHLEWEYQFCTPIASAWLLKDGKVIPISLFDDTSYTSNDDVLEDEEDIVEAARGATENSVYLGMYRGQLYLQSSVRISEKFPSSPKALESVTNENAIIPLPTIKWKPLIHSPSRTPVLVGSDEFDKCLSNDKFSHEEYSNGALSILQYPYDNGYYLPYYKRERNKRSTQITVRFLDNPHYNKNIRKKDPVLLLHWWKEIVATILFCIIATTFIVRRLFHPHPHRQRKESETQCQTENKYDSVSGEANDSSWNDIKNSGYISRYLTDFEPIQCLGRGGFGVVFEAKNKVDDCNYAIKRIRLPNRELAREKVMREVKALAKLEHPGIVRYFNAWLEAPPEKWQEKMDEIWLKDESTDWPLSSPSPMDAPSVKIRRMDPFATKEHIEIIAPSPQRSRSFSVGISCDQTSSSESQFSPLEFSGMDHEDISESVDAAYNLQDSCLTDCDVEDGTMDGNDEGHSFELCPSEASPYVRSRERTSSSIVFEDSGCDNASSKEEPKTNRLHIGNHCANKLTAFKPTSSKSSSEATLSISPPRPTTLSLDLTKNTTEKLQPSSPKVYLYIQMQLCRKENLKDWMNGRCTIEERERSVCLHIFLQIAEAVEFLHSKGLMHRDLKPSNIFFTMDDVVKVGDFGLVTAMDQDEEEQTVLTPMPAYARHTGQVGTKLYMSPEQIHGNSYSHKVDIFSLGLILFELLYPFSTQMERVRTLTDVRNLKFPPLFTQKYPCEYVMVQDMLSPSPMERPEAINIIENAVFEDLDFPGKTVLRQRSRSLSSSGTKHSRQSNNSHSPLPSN
Runt-SMMHC FRET – inhibitors of RUNX1 Runt–CBFb-SMMHC binding, primary screen, biochemical, FRET, Cerulean-Runt, Venus-CBFb-SMMHC, uHTS. Runt-related transcription factor 1 (Homo sapiens) + Core-binding factor subunit beta …. Cerulean-Runt/Venus-CBFb-SMMHC FRET ratio 530/480, 1 h. inhibition, % at 20 µM. actives 0.74% (n = 220,000);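 active = mean inhibition across duplicate retests at 20 µM reaching about 50%, limit read from the data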;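 note: 0% = DMSO wells and 100% = wells with excess untagged CBFb-SMMHC; inhibitors lower the FRET ratio by blocking Runt binding to CBFb-SMMHC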
RanGTP-Impb inh – inhibitors of RanGTP-importin-beta interaction, primary screen, biochemical, FRET, CFP-Ran, YFP-importin-beta, homogeneous | actives 1.1% (n = 300,000) | Ran GTPase (GTP-bound) - importin-beta complex | inhibition, % (test concentration not listed) | cell-free CFP-Ran/YFP-importin-beta FRET ratio;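 active = more than half of the replicate wells show a fall in the fluorescence ratio signal beyond about 16%, limit read from the data, passing the limit was not always enough; inconclusive = exactly half of the replicate wells pass the set limit; inactive = fewer than half of replicates pass the limit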;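 note: 0% = DMSO wells and 100% = Ran loaded with GDP instead of GTP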
Runt-CBFb FRET – inhibitors of RUNX1 Runt–CBFb binding, primary screen, biochemical, FRET, Cerulean-Runt, Venus-CBFb, uHTS. Cerulean-Runt/Venus-CBFb FRET ratio 530/480, 1 h. inhibition, % at 20 µM. actives 0.46% (n = 220,000). AID 1496, 2009;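 active = inhibition over about 50% at 20 µM in the single-dose screen, limit read from the data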;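 note: 0% = DMSO wells and 100% = excess unlabeled CBFb competitor control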
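Measured by: fluorescence energy transfer, 422 nm excitation, 530/480 nm emission; test system: Cerulean-tagged RUNX1 Runt domain (FRET donor) fusion protein; buffer or medium: Tris pH 7.5 buffer with BSA; compound: one dose, 20 µM compound, 1% DMSO; times: two 1 h room-temperature incubations shielded from light; benchmarks: unlabeled CBFb 5 µM, positive control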
eIF4E 4G PPI – eIF4E–eIF4G protein interaction inhibitors, primary screen, biochemical, uHTS, TR-FRET, eIF4GI fragment. Eukaryotic translation initiation factor 4E (Mus musculus) + Eukaryotic translation …. TR-FRET eIF4E-eIF4GI(517-606) binding, 2 h. inhibition, % at 21.7 µM. actives 0.37% (n = 220,000). AID 782, 2007;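 active = inhibition above about 30%, limit read from the data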;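 note: 0% = full FRET control wells and 100% = background wells lacking eIF4GI fragment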
Hck Nef HTS – inhibitors of Nef-activated human Hck kinase, primary screen, biochemical, Z-Lyte FRET, 384-well, Hck-YEEI; Tyrosine-protein kinase HCK (Homo sapiens), P08631; Recombinant Hck-YEEI plus Nef, Z-Lyte FRET kinase assay; inhibition, % at 20 µM; actives 0.68% (n = 220,000); AID 463187, 2010;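 active = Hck-Nef kinase inhibition above about 50%, limit read from the data; inactive = inhibition below that limit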;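 note: 0% = DMSO with Hck plus Nef and 100% = Hck alone without Nef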
YIC FRET counter – YIC intramolecular FRET probe signal interference, dose response, counter-screen for RanGTP-importin-beta inhibitor project, biochemical, fluorescence FRET; shares compounds with RanGTP-Impb inh; Purified YIC probe, intramolecular FRET ratio YFP/CFP; IC50, µM; actives 40% (n = 1,000); AID 435026, 2010;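 active = fitted half-maximal inhibitory concentration no more than tenfold above the top dose tested; inconclusive = flat fit with 30 to 70% activity, or poor fit; inactive = half-maximal concentration beyond tenfold above the top dose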
Hck-Nef confirm – retest of Hck:Nef kinase inhibitor hits, confirmation, biochemical, Z-Lyte FRET, 384-well, p-Tyr peptide counterscreen; calls only at 10 µM; shares compounds with Hck Nef HTS; AID 463188, 2010; actives 28% (n = 1,300); Recombinant Hck-YEEI:Nef, Z-Lyte FRET kinase assay;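 active = average inhibition of at least 50%, with Z-scores no higher than 3 in both the phospho-tyrosine peptide and fluorescence counterscreens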
The depositor's hits bear a star; i = inactive; ? = inconclusive; · = not tested or not shown; + = active, no number. Rows were chosen to be rich in hits. Some 2.2% of all compounds tested hit in one or more screens of this group.

SMILES | PERK inhibitor | Runt-SMMHC FRET | RanGTP-Impb inh | Runt-CBFb FRET | eIF4E 4G PPI | Hck Nef HTS | Hck-Nef confirm | others
NC(=O)N/N=C/c1coc2ccc3ccccc3c2c1=O | 1 | -4 | -6 | 3 | 5 | 32 | ·
CC(C)[C@H](CO)Nc1nc(NCc2ccc(S(N)(=O)=O)cc2)c2ncn(C(C)C)c2n1 | · | 1 | 1 | 4 | -4 | 29 | ·
NNC(=O)c1cc2nc(-c3cccs3)cc(C(F)(F)F)n2n1 | 0 | 3 | 27* | 2 | -8 | -31 | · | YIC FRET counter=>50
Cc1ccc(CNC(=O)CSc2nccn(-c3ccc(C)c(F)c3)c2=O)cc1 | · | · | 2 | · | · | · | ·
COC(=O)/C=C1\C(=O)N(c2nc3ccccc3s2)C(=S)N1c1ccc(F)cc1 | 0 | -29 | 5 | -8 | -10 | 1 | ·
COc1nc(NCCc2ccc(OC)c(OC)c2)nc(OC)n1 | 0 | 3 | 6 | 0 | 2 | 2 | ·
Cc1cccc(N2C(=O)/C(=C/c3cccnc3)SC2=S)c1 | 0 | 1 | 19* | 2 | -2 | 23 | · | YIC FRET counter=>50
CC(C)(C)Nc1nc(SCC(=O)Nc2ccccc2)nc(N2CCOCC2)n1 | -1 | 3 | 21* | -3 | 1 | 20 | · | YIC FRET counter=>50
Cc1ccc([N+](=O)[O-])cc1N=Nc1c(-c2ccc([N+](=O)[O-])cc2)[nH]n(C(N)=S)c1=O | 1 | -16 | 8 | -1 | 18 | 82* | +
C(=N\Nc1ccccn1)/c1c[nH]c2ccccc12 | 1 | 2 | 4 | 5 | -3 | 51* | i
O=C(O)Cn1cccc1C(=O)c1ccccc1 | 1 | 1 | 2 | · | 3 | 1 | ·
COc1ccccc1NC(=O)c1cc2cc(Br)ccc2cc1O | 0 | -97 | 0 | -29 | 8 | -4 | ·
Cc1cccc(S(=O)Cc2ccc(C(=O)N3CCOCC3)o2)c1 (stereo not drawn) | · | · | -2 | · | · | · | ·
Nc1c(C(=O)NCc2ccccc2)c2nc3ccccc3nc2n1-c1ccc2c(c1)OCO2 | 0 | 6 | 35* | -8 | -59 | 27 | · | YIC FRET counter=11*
COC(=O)C1=CN(CCOC23CC4CC(CC(C4)C2)C3)C=C(C(=O)OC)C1c1ccsc1 | 0 | 34 | 2 | 14 | 0 | 70* | i
O=c1[nH]c(-c2ccc3c(c2)OCO3)nc2c1sc(=S)n2-c1ccccc1 | 1 | 1 | 1 | 19 | 13 | 61* | i
COc1ccc(/C=N/NC(=O)c2sc3nc(C)cc(C)c3c2N)cc1 | -1 | 35 | 23* | 19 | -8 | 8 | · | YIC FRET counter=6.6*
O=c1[nH]c2c(s1)C(c1ccccc1)C1C3CCC(C3)C1S2 (stereo not drawn) | 0 | 11 | 26* | 4 | 4 | 2 | ·
Cc1sc(-n2c(C)cc(/C=C3\SC(=S)NC3=O)c2C)c(C#N)c1C | 0 | -4 | 10 | · | 0 | 71* | i
COc1ccc(NC(=O)CSc2nnnn2-c2ccccc2OC)c(OC)c1 | · | · | -3 | · | · | · | ·
Cc1ccc(C2(C(F)(F)F)NC(=O)N3CCCN=C3S2)cc1 (stereo not drawn) | 1 | 2 | 1 | -2 | 4 | -2 | ·
COc1ccccc1S(=O)Cc1ccc(C(=O)O)o1 (stereo not drawn) | 0 | 3 | 20* | · | -4 | 1 | · | YIC FRET counter=>50
Cc1sc2c(c1C)C(=O)NC(c1ccccc1F)N2 (stereo not drawn) | -1 | 8 | 24* | 36 | -4 | -13 | · | YIC FRET counter=>50
C=CCn1c(O)c(N=O)c2ccccc21 | 0 | 2 | -1 | 1 | -3 | -2 | ·
COC(=O)c1ccc(C)c(NC(=O)Cc2ccc([N+](=O)[O-])cc2)c1 | 1 | 0 | -1 | 2 | 2 | 11 | ·
SMILES | PERK inhibitor | Runt-SMMHC FRET | RanGTP-Impb inh | Runt-CBFb FRET | eIF4E 4G PPI | Hck Nef HTS | Hck-Nef confirm | others
COc1ccc(N2CCN(CCC3Oc4cc([N+](=O)[O-])ccc4NC3=O)CC2)cc1 (stereo not drawn) | 1 | -1 | ? | -1 | 2 | 0 | ·
Cc1ccc(C2NC(=O)c3c(sc(C)c3C)N2)c(O)c1 (stereo not drawn) | 0 | 21 | 24* | 5 | -18 | 2 | · | YIC FRET counter=>50
CCN1CCc2c(sc(NC(=O)C3CCCCC3)c2C(=O)OC)C1 | · | · | 42* | · | · | · | · | YIC FRET counter=>50
COc1ccc(-c2nnc(SCC(C)C)o2)cc1 | 1 | 2 | 0 | -1 | -5 | 21 | ·
COc1ccc(CCNc2c3ccccc3nc3ccccc23)cc1OC | -2 | 134* | 43* | 110* | 5 | 56* | i | YIC FRET counter=14*
N#CC1=C(N)SC(N)=C(C#N)C1c1c(Cl)cccc1Cl | 1 | 43 | 10 | 15 | 1 | 14 | ·
N#Cc1c(-c2ccccc2Cl)c2c([nH]c1=O)-c1ccccc1OC2 | 1 | 82* | 131* | 95* | 4 | 146* | i
O=C(N/N=C/c1ccc(-c2ccccc2Cl)o1)c1ccccc1 | 1 | 0 | 21* | 0 | 1 | -34 | · | YIC FRET counter=>50
O=C1NCC(COc2ccc([N+](=O)[O-])cc2)O1 (stereo not drawn) | · | · | 1 | · | · | · | ·
O=C(NCCCO)c1ccc2nc(-c3ccco3)c(-c3ccco3)nc2c1 | 0 | -27 | · | 8 | 6 | 30 | ·
N#Cc1c(N)n(CCNC(=O)c2ccc(Cl)cc2)c2nc3ccccc3nc12 | 0 | 44 | 28* | 94* | -6 | 12 | · | YIC FRET counter=2*
O=C(CC1SC(N2CCCCC2)=NC1=O)Nc1cccc(C(=O)Nc2ncccc2O)c1 (stereo not drawn) | · | · | 0 | · | · | · | ·
